In article PMC9753112 (ACS Omega, 2022):
Converted amounts (≈) assume the structure as drawn. “And” between values parts separate entries of the source, which are not always exact repeats. Identical values can stand only once. “Also recorded” adds a separate entry of the source. Like-named read-outs stand apart in the source and are kept apart here. Blank lines part the entries; values can stand above or below the compound they belong to.

What was measured:
[1] = test system: HepG2 cells; assay: MTT cytotoxicity assay, HepG2 cells; format: cell-based; conditions: Homo sapiens, HepG2, read-out: IC50 (HepG2)
Outline: (§1)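 Cells grown in medium with 10% FBS and 1% penicillin-streptomycin under CO2 at 37 °C and seeded at 5 × 10^4 per well. They were exposed to the test compound at 0.01, 0.1, 1, 10 and 100 μM, and viability was read by MTT absorbance as percent of control. IC50 came from dose-response curves, averaged over three independent trials.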

[2] = test system: MCF-7 cells; assay: MTT cytotoxicity assay, MCF-7 cells; format: cell-based; conditions: for IC50: Homo sapiens; for cytotoxicity in words: against MCF-7 and HepG2 cells
Outline: as §1

[3] = test system: solid Ehrlich carcinoma cells; assay: In vivo solid Ehrlich carcinoma
[4] = test system: normal cell lines MCF-10A and THLE2; assay: MTT assay on normal breast; format: cell-based
Outline: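 Normal breast MCF-10A and normal liver THLE2 cells, cultured with 10% FBS and 1% penicillin-streptomycin under CO2 at 37 °C. They were seeded at 5 × 10^4 per well and treated with the test compound at 0.01–100 μM. MTT absorbance gave percent viability versus untreated control.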

[5] = target: EGFR (Homo sapiens, UniProt P00533); assay: EGFR enzyme inhibition; format: biochemical
[6] = target: PARP-1 (Homo sapiens, UniProt P09874); assay: PARP-1 enzyme inhibition; format: biochemical
[7] = test system: MCF-7 cells; assay: Annexin V/PI apoptosis-necrosis assessment, MCF-7; format: cell-based; conditions: MCF-7, IC50 dose, 48 h
[8] = test system: HepG2 cells; assay: Annexin V/PI apoptosis-necrosis assessment, HepG2; format: cell-based; conditions: HepG2, IC50 dose, 48 h
[9] = test system: MCF-7 cells; assay: Cell cycle analysis; format: cell-based
Outline: (§2)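 DNA content of untreated and treated cells was measured by flow cytometry as histograms. The percentage of cells in each cycle phase was compared before and after 48 h exposure.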

[10] = test system: HepG2 cells; assay: Cell cycle analysis; format: cell-based
Outline: as §2

[11] = test system: HEPG-2; conditions: antiproliferative activity ref 29; cited from earlier work
[12] = test system: MCF-7; conditions: antiproliferative activity ref 29; cited from earlier work
[13] = test system: MCF-7 cells; conditions: read-out: IC50 (MCF-7 cells); cytotoxic action ref 32; cited from earlier work
[14] = SEC-bearing mice, 5 mg/kg BW IP, seven doses, mean ± SD n = 6
[15] = SEC-bearing mice, 5 mg/kg BW IP, seven doses, mean ± SD n = 6, 5 mg/kg
[16] = SEC-bearing mice, after treatment

Sequence of EGFR (P00533 25-1210): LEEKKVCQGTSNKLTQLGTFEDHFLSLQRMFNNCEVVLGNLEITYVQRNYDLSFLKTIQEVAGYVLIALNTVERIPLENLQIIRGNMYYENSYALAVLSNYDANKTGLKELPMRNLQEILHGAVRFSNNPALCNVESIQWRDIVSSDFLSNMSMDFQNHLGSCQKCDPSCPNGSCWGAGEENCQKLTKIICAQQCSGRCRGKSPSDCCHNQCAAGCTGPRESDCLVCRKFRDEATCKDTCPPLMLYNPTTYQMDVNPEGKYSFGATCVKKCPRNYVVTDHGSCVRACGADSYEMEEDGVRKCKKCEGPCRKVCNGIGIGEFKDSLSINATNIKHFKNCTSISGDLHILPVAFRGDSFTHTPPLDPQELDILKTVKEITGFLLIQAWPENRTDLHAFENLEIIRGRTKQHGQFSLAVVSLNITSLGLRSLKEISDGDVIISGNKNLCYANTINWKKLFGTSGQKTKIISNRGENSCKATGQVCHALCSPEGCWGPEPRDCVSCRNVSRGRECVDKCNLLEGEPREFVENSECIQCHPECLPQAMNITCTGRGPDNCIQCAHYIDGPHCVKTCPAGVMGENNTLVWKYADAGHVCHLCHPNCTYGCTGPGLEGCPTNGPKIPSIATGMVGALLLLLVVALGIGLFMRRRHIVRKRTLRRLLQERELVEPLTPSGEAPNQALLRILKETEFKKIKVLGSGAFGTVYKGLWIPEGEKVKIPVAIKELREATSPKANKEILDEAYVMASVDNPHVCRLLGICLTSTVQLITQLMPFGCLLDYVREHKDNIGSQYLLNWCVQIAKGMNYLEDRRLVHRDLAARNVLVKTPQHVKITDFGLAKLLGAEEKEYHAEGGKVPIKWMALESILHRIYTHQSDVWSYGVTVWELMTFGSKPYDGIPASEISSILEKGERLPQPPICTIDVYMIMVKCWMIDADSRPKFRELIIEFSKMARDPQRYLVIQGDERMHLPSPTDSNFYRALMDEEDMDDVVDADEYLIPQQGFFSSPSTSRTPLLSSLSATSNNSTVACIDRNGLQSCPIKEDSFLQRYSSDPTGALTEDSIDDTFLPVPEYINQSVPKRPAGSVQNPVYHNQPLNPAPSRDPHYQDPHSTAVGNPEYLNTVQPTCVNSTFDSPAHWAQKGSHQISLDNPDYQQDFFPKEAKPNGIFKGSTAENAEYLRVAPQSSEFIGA
Sequence of PARP-1 (P09874 whole entry): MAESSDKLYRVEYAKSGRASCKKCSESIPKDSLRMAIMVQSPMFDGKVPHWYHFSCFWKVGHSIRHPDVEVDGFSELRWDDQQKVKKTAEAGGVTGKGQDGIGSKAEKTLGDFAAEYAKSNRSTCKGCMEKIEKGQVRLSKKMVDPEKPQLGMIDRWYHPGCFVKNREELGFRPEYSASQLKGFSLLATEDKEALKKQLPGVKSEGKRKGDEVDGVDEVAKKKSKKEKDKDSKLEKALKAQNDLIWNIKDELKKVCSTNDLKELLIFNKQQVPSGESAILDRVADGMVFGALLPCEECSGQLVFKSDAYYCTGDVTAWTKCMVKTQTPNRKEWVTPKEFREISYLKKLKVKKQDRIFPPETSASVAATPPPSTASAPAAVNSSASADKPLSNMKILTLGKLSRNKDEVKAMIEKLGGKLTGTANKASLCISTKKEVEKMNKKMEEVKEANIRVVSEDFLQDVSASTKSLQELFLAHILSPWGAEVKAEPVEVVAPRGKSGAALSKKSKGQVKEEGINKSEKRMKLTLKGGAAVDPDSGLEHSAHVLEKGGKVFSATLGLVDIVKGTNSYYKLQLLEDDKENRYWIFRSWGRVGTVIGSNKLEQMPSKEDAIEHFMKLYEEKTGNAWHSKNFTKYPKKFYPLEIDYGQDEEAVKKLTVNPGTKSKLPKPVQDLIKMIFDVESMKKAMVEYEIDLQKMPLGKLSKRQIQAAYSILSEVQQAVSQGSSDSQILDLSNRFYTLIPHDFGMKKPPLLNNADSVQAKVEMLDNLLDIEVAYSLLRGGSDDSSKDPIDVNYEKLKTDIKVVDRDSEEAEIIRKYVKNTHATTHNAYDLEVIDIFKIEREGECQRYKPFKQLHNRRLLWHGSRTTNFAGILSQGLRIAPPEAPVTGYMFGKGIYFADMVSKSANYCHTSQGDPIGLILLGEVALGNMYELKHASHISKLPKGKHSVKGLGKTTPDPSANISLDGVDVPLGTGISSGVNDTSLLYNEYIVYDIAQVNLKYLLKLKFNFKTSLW

Compound: O=C(NNC(=S)Nc1ccccc1)c1cc2ccccc2[nH]1 [2a, 1-(1H-Indol-2-yl-carbonyl)-4-Phenyl-thiosemicarbazide]
IC50 [1]: 12.4 µM

Compound: S=c1[nH]nc(-c2cc3ccccc3[nH]2)n1-c1ccccc1 [3a, 5-(1H-Indol-2-yl)-4-phenyl-1,2,4-triazole-3(4H)-thione]
IC50 [1]: 7.39 µM

Compound: S=c1[nH]nc(-c2cc3ccccc3[nH]2)n1-c1ccc(Cl)cc1 [3b, 4-(4-Chlorophenyl)-5-(1H-indol-2-yl)-2H-1,2,4-triazole-3(4H)-thione]
IC50 ([2]; MCF7, read-out: IC50 (MCF-7)): 14.2 µM
IC50 [1]: 17.2 µM

Compound: O=c1[nH]cc(F)c(=O)[nH]1 [5-FU, reference compound]
tumor inhibition ratio (TIR%) ([3]; SEC-bearing mice, 5 mg/kg BW IP, seven doses): 65.7%
tumor volume [3, 14]: 114 mm^3

Compound: OCCSc1nnc(-c2cc3ccccc3[nH]2)n1-c1ccccc1 [12a, 3-(2-Hydroxyeth-1-ylsulfanyl)-5-(1H-indol-2-yl)-4-phenyl-1,2,4-triazole]
IC50 ([2]; MCF7, read-out: IC50 (MCF-7)): 12.1 µM
IC50 ([2]; MCF7, read-out: IC50 range): 6.21 to 16.3 µM
cytotoxicity in words [2]: moderate activity
IC50 [1]: 16.3 µM

IC50 [5]: 78.1 nM
IC50 [6]: 2.13 nM
Compound: OCCSc1nnc(-c2cc3ccccc3[nH]2)n1-c1ccc(Cl)cc1 [12b, 4-(4-Chlorophenyl)-3-(2-hydroxyeth-1-ylsulfanyl)-5-(1H-indol-2-yl)-1,2,4-triazole]
IC50 ([2]; MCF7, read-out: IC50 (MCF-7)): 2.67 µM
cytotoxicity in words [2]: potent cytotoxicity
IC50 [1]: 3.21 µM
inhibition at 100 µM ([4]; read-out: cell inhibition): 80%

IC50 [5]: 140 nM
IC50 [6]: 21.6 nM
Compound: CC(O)CSc1nnc(-c2cc3ccccc3[nH]2)n1-c1ccccc1 (stereo not drawn) [13a, 3-(2-Hydroxyprop-1-ylsulfanyl)-5-(1H-indol-2-yl)-4-phenyl-1,2,4-triazole]
IC50 ([2]; MCF7, read-out: IC50 (MCF-7)): 6.21 µM
IC50 ([2]; MCF7, read-out: IC50 range): 6.21 to 16.3 µM
cytotoxicity in words [2]: moderate activity
IC50 [1]: 8.91 µM

Compound: CC(O)CSc1nnc(-c2cc3ccccc3[nH]2)n1-c1ccc(Cl)cc1 (stereo not drawn) [13b, 4-(4-Chlorophenyl)-3-(2-hydroxyprop-1-ylsulfanyl)-5-(1H-indol-2-yl)-1,2,4-triazole]
IC50 ([2]; MCF7, read-out: IC50 (MCF-7)): 1.07 µM
cytotoxicity in words [2]: potent cytotoxicity
IC50 [1]: 0.32 µM
toxicity to healthy cells ([4]; normal cells): no toxicity to healthy cells
early apoptosis [7]: 10.6%
late apoptosis [7]: 16.9%
necrosis-mediated cell death [7]: 5.06%
necrosis-mediated cell death, fold increase [7]: 4.18 fold
total apoptotic cell death [7]: 27.63%
total apoptotic cell death, fold vs control [7]: 26 fold
early apoptosis [8]: 23.61%
late apoptosis [8]: 9.34%
necrosis-induced cell death [8]: 6.01%
necrosis-induced cell death, fold increase [8]: 6.1 fold
total apoptotic cell death [8]: 32.95%
total apoptotic cell death, fold increase [8]: 34.68 fold
cell cycle arrest phase ([9]; MCF-7): arrested cell division at the G2/M phase
%DIP G2/M ([9]; MCF-7, 1.07 μM, 48 h): 26.4%
cell cycle arrest phase ([10]; HepG2): arrested cell division at the S phase
%DIP S ([10]; HepG2, 0.32 μM, 48 h): 45.21%
IC50 [5]: 62.4 nM
IC50 [6]: 1.24 nM
histopathological examination of liver tissues ([3]; SEC-bearing mice treated): improvement in liver tissues and retained them near normal; also recorded: Mild hydropic degeneration of hepatocytes
tumor volume [3, 14]: 129.6 ± 13.6 mm^3
Hb [3, 15]: 7.29 g/dL
total protein [3, 15]: 5.6 g/dL and 5.6 ± 0.39 g/dL
tumor weight [3, 15]: 74.6 mg and 74.6 ± 2.79 mg
tumor inhibition ratio (TIR%) ([3]; SEC-bearing mice, 5 mg/kg BW IP, seven doses, 5 mg/kg): 66.7% and 66.7 ± 1.06%
ALT [3, 16]: 50.6 U/L
AST [3, 16]: 60.3 U/L
WBC [3, 16]: 4360 L⁻¹

total protein [3, 14]: 6.2 ± 0.47 g/dL
Compound: C#Cc1cccc(Nc2ncnc3cc(OCCOC)c(OCCOC)cc23)c1 [Erlotinib, reference compound]
IC50 ([2]; MCF7, read-out: IC50 (MCF-7)): 2.51 µM
IC50 [1]: 2.91 µM
tumor volume [3, 14]: 114.6 ± 12.5 mm^3
tumor weight [3, 15]: 69.3 mg and 69.3 ± 2.19 mg

Compound: c1ccc(CSc2nc(-c3cc4ccccc4[nH]3)n[nH]2)cc1 [I, 3-Benzylsulfanyl-5-(1H-indol-2-yl)-2H-1,2,4-triazole]
IC50 (HEPG-2) [11]: 3.58 µg/mL (≈ 11.7 µM)
IC50 (MCF-7) [12]: 4.53 µg/mL (≈ 14.8 µM)

Compound: CNC(=O)c1cc(Oc2ccc(NC(=O)Nc3ccc(Cl)c(C(F)(F)F)c3)cc2)ccn1 [Sorafenib]
IC50 [13]: 2130 nM

Compound: COc1cccc2c1C(=O)c1c(O)c3c(c(O)c1C2=O)C[C@@](O)(C(=O)CO)C[C@@H]3O[C@H]1C[C@H](N)[C@H](O)[C@H](C)O1 [doxorubicin]
IC50 (HEPG-2) [11]: 4.0 µg/mL (≈ 7.36 µM)
IC50 (MCF-7) [12]: 4.0 µg/mL (≈ 7.36 µM)
